Activity calls are given as the source filed them. The rule behind the calls is not given here.
Experiments:
Chymotrypsinogen A = Chymotrypsinogen A (Bos taurus, UniProt P00766); experiment: Inhibition of bovine pancreatic alpha-chymotrypsin using Suc-Leu-Leu-Val-Tyr-AMC as substrate by fluorescence assay
Method in brief: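 Enzyme incubated at 20 °C in 50 mM Tris pH 8.0, 100 mM NaCl, 5 mM EDTA, 7.5% DMSO with varied inhibitor concentrations. Substrate hydrolysis followed for 10 min. Ki from progress curves; mean of three determinations.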

[1] = molecular target: Proteasome Macropain subunit (Homo sapiens) (UniProt P49721); experiment: Inhibition of trypsin-like activity of 20S proteasome in human erythrocytes using Boc-Leu-Arg-Arg-AMC as substrate by fluorescence assay; assay type: cell-based
Method in brief: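 Human 20S proteasome 0.0025 mg/mL at 30 °C in 50 mM Tris pH 7.4, 50 mM NaCl, 0.5 mM EDTA, 0.03% SDS, 7.5% DMSO. Varied inhibitor concentrations; AMC release monitored continuously for 10 min, ex 380/em 460 nm. Ki derived from progress-curve IC50 fit.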

[2] = Cytotoxicity against human prostate cancer cells assessed as cell growth at 10 uM relative to control; assay type: functional; conditions: Cancer cell lines, read-out: Activity
Method in brief: (§1)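 Single-concentration screen against a panel of human cancer cell lines. Each value is the mean percent growth across the cell lines of that tumour subpanel.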

[3] = Cytotoxicity against human melanoma cells assessed as cell growth at 10 uM relative to control; assay type: functional; conditions: read-out: Activity; method in brief: as §1
[4] = Cytotoxicity against human colon cancer cells assessed as cell growth at 10 uM relative to control; assay type: functional; conditions: Cancer cell lines, read-out: Activity; method in brief: as §1
[5] = Cytotoxicity against human breast cancer cells assessed as cell growth at 10 uM relative to control; assay type: functional; conditions: Cancer cell lines, read-out: Activity; method in brief: as §1
[6] = Cytotoxicity against human leukemia cells assessed as cell growth at 10 uM relative to control; assay type: functional; conditions: read-out: Activity; method in brief: as §1
[7] = Cytotoxicity against human CNSC cells assessed as cell growth at 10 uM relative to control; assay type: functional; conditions: read-out: Activity; method in brief: as §1
[8] = Cytotoxicity against human ovarian cancer cells assessed as cell growth at 10 uM relative to control; assay type: functional; conditions: Cancer cell lines, read-out: Activity; method in brief: as §1
[9] = Cytotoxicity against human renal cancer cells assessed as cell growth at 10 uM relative to control; assay type: functional; conditions: Cancer cell lines, read-out: Activity; method in brief: as §1
[10] = Cytotoxicity against human NSCLC cells assessed as cell growth at 10 uM relative to control; assay type: functional; conditions: read-out: Activity; method in brief: as §1
[11] = molecular target: T1, Proteasome Macropain subunit MB1 (Homo sapiens, UniProt P28074); experiment: Inhibition of chymotrypsin-like activity of 20S proteasome in human erythrocytes using Suc-Leu-Leu-Val-Tyr-AMC as substrate by fluorescence assay; conditions: read-out: Ki
T1 sequence (P28074 whole entry): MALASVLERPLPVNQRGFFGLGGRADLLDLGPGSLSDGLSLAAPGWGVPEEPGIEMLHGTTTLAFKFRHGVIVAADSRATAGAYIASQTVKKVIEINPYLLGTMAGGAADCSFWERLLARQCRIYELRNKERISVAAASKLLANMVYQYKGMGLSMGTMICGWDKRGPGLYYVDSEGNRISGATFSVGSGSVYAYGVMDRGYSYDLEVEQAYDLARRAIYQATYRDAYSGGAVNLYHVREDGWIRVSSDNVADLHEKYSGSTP

[12] = molecular target: Proteasome component C5 (Homo sapiens) (UniProt P20618); experiment: Inhibition of PGPH-like activity of 20S proteasome in human erythrocytes using Z-Leu-Leu-Glu-AMC as substrate at 20 uM by fluorescence assay relative to control
Method in brief: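 Single-concentration screen of PGPH activity. Human 20S proteasome (0.004 mg/mL) at 30 °C in 50 mM Tris pH 7.5 with 25 mM KCl, 10 mM NaCl, 1 mM MgCl2, 0.03% SDS, 5% DMSO; equivalent DMSO as control. AMC fluorescence at ex 380/em 460 nm.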

Proteasome Macropain subunit (Homo sapiens), sequence (P49721 whole entry): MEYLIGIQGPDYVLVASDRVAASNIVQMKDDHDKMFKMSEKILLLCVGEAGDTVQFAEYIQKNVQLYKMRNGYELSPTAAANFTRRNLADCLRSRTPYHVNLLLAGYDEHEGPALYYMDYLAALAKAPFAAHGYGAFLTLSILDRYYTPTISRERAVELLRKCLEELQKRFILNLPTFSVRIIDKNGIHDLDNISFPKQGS
Proteasome component C5 (Homo sapiens), sequence (P20618 whole entry): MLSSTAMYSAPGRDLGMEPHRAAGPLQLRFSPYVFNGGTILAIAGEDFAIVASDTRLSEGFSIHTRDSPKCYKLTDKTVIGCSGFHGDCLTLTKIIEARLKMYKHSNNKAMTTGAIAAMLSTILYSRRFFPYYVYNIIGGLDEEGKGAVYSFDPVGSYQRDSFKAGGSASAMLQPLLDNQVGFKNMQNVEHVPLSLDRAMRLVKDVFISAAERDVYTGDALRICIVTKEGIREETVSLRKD

Ki (Chymotrypsinogen A)	inhibition [1]	Ki [11] [nM]	inhibition [12] [%]	Compound	growth at 10 µM [2] [%]	growth at 10 µM [3] [%]	growth at 10 µM [4] [%]	growth at 10 µM [5] [%]	growth at 10 µM [6] [%]	growth at 10 µM [7] [%]	growth at 10 µM [8] [%]	growth at 10 µM [9] [%]	growth at 10 µM [10] [%]
Not Active	inactive	–	–	CC(C)C[C@H](NC(=O)Cn1ccc2ncccc2c1=O)B(O)O	–	–	–	–	–	–	–	–	–
–	inactive	–	–	COc1cc2ccn(CCC(=O)NCCC(C)C)c(=O)c2cc1OC	103	106	106	103	108	98	103	95.3	99.2
Not Active	inactive	80	44	CC(C)CCNC(=O)CCn1cc(Br)c2ncccc2c1=O	–	–	–	–	–	–	–	–	–
